This series can be described thus: Toxicity liver stage against HepG2, at 10uM. In kind it is cell-based. Details: test concentration 10 uM, cell line HepG2-A16-CD81EGFP. The following applies: human, HepG2-A16-CD81EGFP cells; read-out: INHIBITION
The method, boiled down: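 Uninfected HepG2-A16-CD81EGFP cells, 3 × 10^3 per well, 1536-well, plated on prespotted compound at 10 μM final, parasite-free screening media added to match infected plates; puromycin 10 μM positive, DMSO 0.5% negative; run in parallel with 48 h PbLuc assay at 37 °C, 5% CO2; viability by CellTiter-Glo luminescence, normalized to controls.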
Consider `CCn1cc(C(=O)Nc2ccccc2C(=O)OC)cn1`, for which the cytotoxicity at 10 µM is -7.25%.

Consider `CC(=O)N1CC=C(n2c(=O)[nH]c3ccccc32)CC1`, for which the cytotoxicity at 10 µM came to 1.73%.

For the compound `COC(=O)CC(c1cccc(OC(F)F)c1)c1oc(C)cc(=O)c1O` (stereo not drawn), the cytotoxicity at 10 µM was -9.11%.

As for `O=S(=O)(Cc1ccccc1Cl)N1CCC2(CC1)OCCS2`, the cytotoxicity at 10 µM came out at 0.649%.

Regarding `CC(C)CN1C[C@@H]2C(=O)NC3(CCN(C(=O)c4cccnc4)CC3)[C@@H]2C1`, the cytotoxicity at 10 µM was 5.53%.

As to `O=C(c1cc(F)cc(F)c1)N1C[C@H]2CNC[C@H]2C1`, the cytotoxicity at 10 µM was 2.91%.

For the compound `CC(NC(=O)OC(C)(C)C)c1nnc(S(=O)(=O)Cc2ccccc2Cl)o1` (stereo not drawn), the cytotoxicity at 10 µM came to 0.935%.

On to `CCc1c(C)n(CCC#N)c2nc3ccccc3n2c1=O`, for which the cytotoxicity at 10 µM was 2.73%.

In the case of `COc1ccc(C2=C(C)C(N3CCc4ccccc4C3)=NS2(=O)=O)cc1`, the cytotoxicity at 10 µM was -6.34%.

Take `CN(C)S(=O)(=O)N1CCC(Oc2cnccn2)CC1`: the cytotoxicity at 10 µM was found to be 1.65%.

`CSc1ncn(-c2nc(N(C)C)nc(N(C)C)n2)n1`: the cytotoxicity at 10 µM is -3.54%.

As for `Cc1nn(C)c(C)c1CN1CCNCC1`, the cytotoxicity at 10 µM is 4.68%.

In the case of `Cc1nn(C)c2c(N3CCN(C)CC3)nc(C3CC3)nc12`, the cytotoxicity at 10 µM was -5.2%.

In the case of `CCc1ccccc1NC(=O)c1cnn(C)c1C`, the cytotoxicity at 10 µM is -2.52%.

On to `O=C(O)c1cccc(CN2CCCC(c3ccn[nH]3)C2)c1` (stereo not drawn), for which the cytotoxicity at 10 µM came out at 3.98%.

Regarding `CC(C)(C)OC(=O)N1CCCN(c2nnc(Br)s2)CC1`, the cytotoxicity at 10 µM turned out to be 10.5%.

With `CN(CCOc1cccc(F)c1)CC(=O)Nc1ccncc1`, the cytotoxicity at 10 µM turned out to be 9.16%.

As for `Cn1cc(S(=O)(=O)N2CCCC(Cn3cncn3)C2)cn1` (stereo not drawn), the cytotoxicity at 10 µM is 2%.

Turning to `CC(c1ccco1)N(C(=O)CNc1ccc(C#N)cc1)C1CC1` (stereo not drawn), the cytotoxicity at 10 µM is 7.79%.

Turning to `Cc1ccccc1C(C)NC(=O)CN1CCN(Cc2ccc(Cl)s2)CC1` (stereo not drawn), the cytotoxicity at 10 µM worked out at 10.8%.

As for `CC(=O)N1CCC(C(=O)N(CC(F)F)c2cccc(Cl)c2)CC1`, the cytotoxicity at 10 µM is 5.71%.

On to `CSCC(=O)NC(Cc1ccc(C)cc1)c1ccccn1` (stereo not drawn), for which the cytotoxicity at 10 µM worked out at 1.23%.

`O=C(CC1=CCCCC1)NCc1ccnc(OC2CCOCC2)c1`: the cytotoxicity at 10 µM was -0.103%.

Turning to `CCOC(=O)NCCC(=O)NCc1ccnc(Oc2ccc(F)cc2)c1`, the cytotoxicity at 10 µM was found to be 6.74%.

On to `CNC(=O)CSC(C)c1ccc(Br)cc1` (stereo not drawn), for which the cytotoxicity at 10 µM is -5.71%.

`COC(C)C(=O)Nc1cc(C(=O)N2CCSCC2)ccc1C` (stereo not drawn): the cytotoxicity at 10 µM turned out to be 6.83%.

Consider `COc1c(C2CCCN2C(=O)c2cc(C3CC3)on2)c(C)nn1C` (stereo not drawn), for which the cytotoxicity at 10 µM is -2.87%.

As for `CSC(C)(C)CNC(=O)NC(c1nnc2n1CCC2)C(C)C` (stereo not drawn), the cytotoxicity at 10 µM is -19.9%.

Turning to `CCNC(=O)CN(CC)C(=O)c1cc(-c2cccc(Cl)c2)no1`, the cytotoxicity at 10 µM was -9.88%.

Take `Cc1ccc(N2CCCC(NC(=O)C(C)(C)C#N)C2=O)cc1` (stereo not drawn): the cytotoxicity at 10 µM was -2.42%.

`CCc1ncc2c(n1)CN(C(C)C(=O)N1CCOCC1)CC2` (stereo not drawn): the cytotoxicity at 10 µM was -8.52%.

As for `Cc1ccc(S(=O)(=O)N(CCO)C2CC2)cc1N(C)C`, the cytotoxicity at 10 µM is -8.91%.

As for `CC(=O)N1CCN(C(=O)CCc2cc(Br)cs2)CC1`, the cytotoxicity at 10 µM is -9.74%.

For the compound `Cn1ccc(C(=O)NCc2ccccc2Cn2ccnc2)cc1=O`, the cytotoxicity at 10 µM was found to be 9.42%.

As to `CNC(=O)CN1CCC(NC(=O)CC(C)CCc2ccccc2)CC1` (stereo not drawn), the cytotoxicity at 10 µM worked out at 8.47%.

`CCCC(C)NC(=O)CCN1C(=O)CCc2cc(F)ccc21` (stereo not drawn): the cytotoxicity at 10 µM amounted to 8.17%.

Turning to `COC(=O)N1CCCN(C(=O)NC2CCc3ccccc3C2)CC1` (stereo not drawn), the cytotoxicity at 10 µM is -1.14%.

Turning to `Cc1nc(C2CCCN2C(=O)COCCOc2ccccc2)no1` (stereo not drawn), the cytotoxicity at 10 µM is -5.82%.

For `O=C(COc1cccc(Br)c1)N1CCN(c2nccs2)CC1`, the cytotoxicity at 10 µM was -1.53%.

As for `COCc1cncc2c1CCN(C(=O)c1cscn1)C2`, the cytotoxicity at 10 µM is -104%.

As to `CC(C)CN1C[C@@H]2CN(c3cnccn3)C[C@@H]2C1=O`, the cytotoxicity at 10 µM is -91.6%.

Take `CS(=O)(=O)NC[C@]12COC[C@H]1CN(C(=O)N1CCCC1)C2`: the cytotoxicity at 10 µM is -109%.

Turning to `c1cnc(N2CCO[C@H]3[C@H](OCc4cccnc4)CC[C@@H]32)nc1`, the cytotoxicity at 10 µM was -5.05%.

For the compound `Cc1noc(C)c1CN1CC[C@H]2C[C@@H](c3ccncn3)O[C@@H]2C1`, the cytotoxicity at 10 µM is -3.04%.

Turning to `CCc1noc(CN(CCc2ccccc2)C2CCN(C)CC2)n1`, the cytotoxicity at 10 µM came out at 0.15%.

`O=C(CN1CCOC(c2ccc(Cl)c(Cl)c2)C1)NCc1ccco1` (stereo not drawn): the cytotoxicity at 10 µM is -7.31%.

`Cc1nc(-c2cccnc2)ncc1C(=O)N1CCCC(N(C)C)CC1` (stereo not drawn): the cytotoxicity at 10 µM worked out at 9.81%.

As to `Cc1nnc(SCCCNC(=O)Nc2ccc3c(c2)OCO3)s1`, the cytotoxicity at 10 µM amounted to 7.28%.

On to `Cn1cc(CN(C(=O)c2ccc(O)c(Cl)c2)C2CC2)cn1`, for which the cytotoxicity at 10 µM stood at 5.17%.

Regarding `OCC1(O)CCCN(Cc2nnc(-c3ccccc3)o2)CC1` (stereo not drawn), the cytotoxicity at 10 µM is -3.69%.

Take `O=C(O)c1ccnc(-c2ccnc(COc3ccc(Cl)cc3)n2)c1`: the cytotoxicity at 10 µM is -6.67%.

For `O=C(NCCCOC1CCCCC1)C1NCCc2[nH]cnc21` (stereo not drawn), the cytotoxicity at 10 µM worked out at 4.68%.

`CN1CCCC2(CCN(C(=O)Cn3ncc4ccccc4c3=O)C2)C1=O` (stereo not drawn): the cytotoxicity at 10 µM worked out at 1.57%.

For the compound `CC(Nc1nccc(CCC(F)(F)F)n1)c1nc(-c2ccccn2)no1` (stereo not drawn), the cytotoxicity at 10 µM was -6.43%.

For the compound `Cc1cc(C(=O)N[C@H]2Cc3ccccc3[C@@H]2N)c(=O)[nH]c1C`, the cytotoxicity at 10 µM is 11.2%.

In the case of `Cc1nn(C)c(C)c1CN(C)C(C(=O)O)c1ccc(F)cc1F` (stereo not drawn), the cytotoxicity at 10 µM was found to be 8.42%.

For `COCCn1ccnc1C1CCCN(c2cnccn2)C1` (stereo not drawn), the cytotoxicity at 10 µM worked out at 3.23%.

For `O=C(NCCCn1cccn1)C1CCC(=O)N(CC2CCCCC2)C1` (stereo not drawn), the cytotoxicity at 10 µM was -0.312%.

Take `O=C1CC2(CCN(Cc3ccc(-c4ccccc4)s3)C2)C(=O)N1` (stereo not drawn): the cytotoxicity at 10 µM was -0.745%.

For the compound `Clc1ccc(N2CCC(C3CCN(Cc4cccnc4)CC3)C2)nc1` (stereo not drawn), the cytotoxicity at 10 µM came to 13.5%.

Turning to `CC(C)c1cc(N2CCCC3(CCN(C)C3)C2)ncn1` (stereo not drawn), the cytotoxicity at 10 µM was -7.36%.

On to `CCc1nnc(CN2CCCCC2Cn2cncn2)o1` (stereo not drawn), for which the cytotoxicity at 10 µM is -1.1%.

Turning to `CCOc1cc(C)nc(N2CCN(C(=O)CN(C)C3CC3)CC2)n1`, the cytotoxicity at 10 µM was 5.05%.

`CN(Cc1nnc(C2CC2)n1C)C1CCN(Cc2nccn2C)C1` (stereo not drawn): the cytotoxicity at 10 µM is -8.22%.

`Cc1cnn(C2CCCN(C(=O)CCCc3ccccn3)C2)c1` (stereo not drawn): the cytotoxicity at 10 µM is -11.2%.

In the case of `CC(Cc1ccco1)NC(=O)Nc1ccc(N2CCCC2)nc1` (stereo not drawn), the cytotoxicity at 10 µM was -3.31%.

Take `CC(Cn1cccn1)NC(=O)NCCc1ccsc1` (stereo not drawn): the cytotoxicity at 10 µM was -14.8%.

For `COc1ccsc1C(=O)N1CCCC(n2cncn2)C1` (stereo not drawn), the cytotoxicity at 10 µM worked out at 4.6%.

Consider `CC(NC(=O)c1cccs1)C(=O)NCc1ccccn1` (stereo not drawn), for which the cytotoxicity at 10 µM was -12.3%.

In the case of `O=C(NCCCN1CCCCCC1=O)c1n[nH]c(=O)c2ccccc12`, the cytotoxicity at 10 µM is -12.3%.

Take `CN(C)c1ccc(C(=O)N2CCN(CC(C)(C)O)CC2)nn1`: the cytotoxicity at 10 µM was -13.3%.

Regarding `Cc1nc(CN2CCCC(c3cc(C(F)(F)F)[nH]n3)C2)cs1` (stereo not drawn), the cytotoxicity at 10 µM was -4.95%.

On to `Cc1ccc(OCCN(C)C(=O)NC(C)c2nncn2C)cc1` (stereo not drawn), for which the cytotoxicity at 10 µM was -9.77%.

Turning to `Cc1cnn(CC2CN(CCc3ccccn3)CCO2)c1` (stereo not drawn), the cytotoxicity at 10 µM was -4.98%.

For `Cc1ccc(-c2nc(CN3CCCCC3Cn3cncn3)no2)cc1` (stereo not drawn), the cytotoxicity at 10 µM is -0.403%.

As to `COc1cccc(C(=O)N2CCC(Nc3ccc(C)nn3)CC2)c1`, the cytotoxicity at 10 µM is -2.24%.

Turning to `Cn1ncc2c(NCC3CCCN3c3cccnn3)ncnc21` (stereo not drawn), the cytotoxicity at 10 µM is -11.9%.

On to `CC(C)c1nc(CN2CCN(CC(O)c3ccccc3)CC2)no1` (stereo not drawn), for which the cytotoxicity at 10 µM was -3.6%.

With `Cc1ccc(OCCC(=O)N2CCOCC2c2ncon2)cc1C` (stereo not drawn), the cytotoxicity at 10 µM was -11.9%.

Turning to `CN1N=C(C(=O)N2CCCC(n3ccnc3)C2)CCC1=O` (stereo not drawn), the cytotoxicity at 10 µM was -13.2%.

Turning to `COc1c(CNC2CCc3cc(C)ccc32)c(C)nn1C` (stereo not drawn), the cytotoxicity at 10 µM is -0.0225%.

In the case of `O=C(c1ccc2c(c1)COC2)N1CCCN(Cc2cscn2)CC1`, the cytotoxicity at 10 µM was 0.0102%.

Regarding `Cn1ccnc1CN1CCN(CC(O)c2cc(F)ccc2F)CC1` (stereo not drawn), the cytotoxicity at 10 µM is -13.8%.

For `O=C(CCc1ccccn1)N1CCCN(C(=O)CC2CCCC2)CC1`, the cytotoxicity at 10 µM was -0.546%.

With `CCOc1ccc(CC(CNC(=O)c2ccc(C)s2)C(N)=O)cc1` (stereo not drawn), the cytotoxicity at 10 µM was -3.85%.

Take `Cc1cnc(CN2CCOC(CN(C)c3cccnn3)C2)cn1` (stereo not drawn): the cytotoxicity at 10 µM stood at 3.64%.

For `Cc1cc(C(=O)N2CCC(Nc3cccnn3)CC2)no1`, the cytotoxicity at 10 µM is -0.0225%.

Consider `Cc1nn(C)c(C)c1C1CCCN1Cc1nc(C2CC2)no1` (stereo not drawn), for which the cytotoxicity at 10 µM was -6.68%.

Turning to `CC(C)N(C)Cc1cnc2n1CCN(Cc1ccsc1)C2`, the cytotoxicity at 10 µM is 1.96%.

On to `CCc1ccc(CN2CCC3(CC2)NC(=O)CC3c2ccncc2)o1` (stereo not drawn), for which the cytotoxicity at 10 µM was determined as 1.83%.

Turning to `O=C1[C@@H]2CN(Cc3ccccn3)C[C@H]2CCN1c1cncnc1`, the cytotoxicity at 10 µM was -115%.

Regarding `CC(C)Nc1nc2c(cc1C(=O)O)CCN(Cc1ccsc1)CC2`, the cytotoxicity at 10 µM turned out to be 0.676%.

Consider `c1ccc(CN2CCc3nnc(COc4ccccn4)n3CC2)nc1`, for which the cytotoxicity at 10 µM was -2.1%.

With `COc1ccc(CN2CCC3(CC(=O)N(c4cccc(F)c4)C3)C2)cc1` (stereo not drawn), the cytotoxicity at 10 µM was -137%.

For `COCC1CN(Cc2ccc(C)s2)Cc2nnn(C)c21` (stereo not drawn), the cytotoxicity at 10 µM worked out at 5.17%.

Take `O=C(NCc1cccc(Cl)c1)C1=NOC2(CCNC2)C1` (stereo not drawn): the cytotoxicity at 10 µM is -0.0606%.

With `CCn1cc(CN2C[C@@H]3CC[C@H]2CN(C(=O)c2ccncc2)C3)cn1`, the cytotoxicity at 10 µM came to 10.2%.

`Cc1[nH]ccc1C(=O)N1C[C@@H]2CC[C@H]1CN(S(=O)(=O)N(C)C)C2`: the cytotoxicity at 10 µM came to 11.8%.

The record behind these values is ChEMBL document CHEMBL4513216, “Probing the Open Global Health Chemical Diversity Library for Multistage-Active Starting Points for Next-Generation Antimalarials” (ACS Infect Dis, 2020).
